Data on 55 sequences can be found in the array DNA melting data of Ke et al. (doi:10.1101/2024.01.08.574731).

Series [1] can be described thus: melting temperature; fluorescence melt of hairpins on a sequencing array, two-state fit, raised by 9.35 °C to match UV melts. The following applies: sodium 0.088 M. The essentials:
(§1)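 Cy3 fluorescence of library hairpins on a sequenced MiSeq flow cell, with annealed Cy3 and quencher oligos, was imaged in 50 mM Na-HEPES pH 8.0, 25 mM NaCl in 2.5 °C steps up to 60 °C. Signals were normalised to pre-quench Cy3 and to control variants. Melting temperature and folding enthalpy came from bootstrapped two-state fits, inverse-variance combined over four replicates. Fitted temperatures were raised by 9.35 °C to match UV melts.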

The nature of series [2]: folding enthalpy; higher = less favourable; fluorescence melt of hairpins on a sequencing array, two-state fit. The following applies: sodium 0.088 M. The essentials: as §1

As for GGGACTTCGAAAGAACCC (((..(((....)))))), in series [1], the Tm was found to be 29.8 °C. In series [2], the folding enthalpy was -5.69 kcal/mol.

Regarding GCCGCAGGAAACCGCGAC (.(((.(....).))).), the Tm in series [1] came out at 35.9 °C. Also, the folding enthalpy in series [2] is -15.6 kcal/mol.

As for GCGGACTCCCGC ((((....)))), the Tm in series [1] stood at 53.1 °C. Further, the folding enthalpy in series [2] was -32.8 kcal/mol.

As for GGTGGGTCGAAAGACACC (((..(((....)))))), in series [1], the Tm stood at 50.9 °C. The folding enthalpy in series [2] is -12.4 kcal/mol.

Regarding GATCAATGATTTGATC ((((((....)))))), the Tm in series [1] was 44.8 °C. Also, the folding enthalpy in series [2] is -32.7 kcal/mol.

As to GAATAGCCGAAAGGCTTC (((..(((....)))))), the Tm in series [1] was determined as 25.5 °C. In addition, the folding enthalpy in series [2] was -7.5 kcal/mol.

Consider GATCATATCATGATC ((((((...)))))), for which, in series [1], the Tm was found to be 50.4 °C. Moreover, the folding enthalpy in series [2] is -37.2 kcal/mol.

With GTCATTCGAAAGAAGAC (((.(((....)))))), the Tm in series [1] amounted to 33 °C. For the same sequence, in series [2], the folding enthalpy is -16.5 kcal/mol.

Regarding GCCGTGCGAAAGCATCGC ((..(((....)))..)), the Tm in series [1] was 50.2 °C. Also, in series [2], the folding enthalpy is -11.1 kcal/mol.

GGCATTCGAAAGAAAGCC (((.(((....))).))): the Tm in series [1] was determined as 50.5 °C. Moreover, in series [2], the folding enthalpy is -40.4 kcal/mol.

As for GGAGGGGGAAACTCCTCC (((((.(....).))))), the Tm in series [1] worked out at 53.8 °C. For the same sequence, the folding enthalpy in series [2] is -32.6 kcal/mol.

As to GTCTAGCGAAAGCTGAC (((.(((....)))))), the Tm in series [1] came out at 50.5 °C. Moreover, in series [2], the folding enthalpy is -21.1 kcal/mol.

Turning to GATCCGATTACGGATC ((((((....)))))), the Tm in series [1] worked out at 58.4 °C. Moreover, the folding enthalpy in series [2] was -34.2 kcal/mol.

As for GCATCCGAAAGGAACTGC ((((((....)))..))), in series [1], the Tm amounted to 33.5 °C. The folding enthalpy in series [2] is -17.1 kcal/mol.

As to CGTTAGCGGAAACGCACG (((..(((....)))))), the Tm in series [1] was determined as 39.8 °C. Besides, the folding enthalpy in series [2] is -18.1 kcal/mol.

Turning to GATCGATACGTCGATC ((((((....)))))), in series [1], the Tm amounted to 54.5 °C. Also, the folding enthalpy in series [2] is -38.6 kcal/mol.

For GAAGGTGGAAACACCTCC (.(((((....))))).), in series [1], the Tm turned out to be 40.8 °C. The folding enthalpy in series [2] is -12.3 kcal/mol.

Regarding GATCAAATCCTTGATC ((((((....)))))), the Tm in series [1] turned out to be 42.1 °C. Further, in series [2], the folding enthalpy is -35.8 kcal/mol.

For GGTCACGAAAGTGATACC ((((((....)))..))), the Tm in series [1] was found to be 44.7 °C. Also, the folding enthalpy in series [2] was -11.7 kcal/mol.

Take GCCATGCGAAAGCAACGC ((..(((....)))..)): the Tm in series [1] was 29 °C. In addition, in series [2], the folding enthalpy was -8.26 kcal/mol.

Turning to GTGTGCGAAAGCATACAC ((((((....)))..))), the Tm in series [1] stood at 53.1 °C. The folding enthalpy in series [2] is -18.2 kcal/mol.

Consider GGGTCTGGAAACAGGCCC (((.(((....))).))), for which the Tm in series [1] was 59.8 °C. Besides, the folding enthalpy in series [2] is -46.8 kcal/mol.

GATTCACGAAAGTGATC (((.(((....)))))): the Tm in series [1] was found to be 42.3 °C. In addition, the folding enthalpy in series [2] is -13.4 kcal/mol.

For the sequence GAAGGCCGAAAGGCATTC (((.(((....))).))), the Tm in series [1] was 62.6 °C. Further, in series [2], the folding enthalpy is -24.2 kcal/mol.

Turning to GGAAATGGAAACGTTTCC (((((.(....).))))), in series [1], the Tm is 44.1 °C. The folding enthalpy in series [2] is -19.2 kcal/mol.

As for GTTCTTGGAAACGAGAAC (((((.(....).))))), in series [1], the Tm was 43.6 °C. In addition, in series [2], the folding enthalpy was -28.6 kcal/mol.

Regarding GACAGCGAAAGCTGCGTC ((((((....)))..))), the Tm in series [1] is 48 °C. The folding enthalpy in series [2] is -10.1 kcal/mol.

Regarding GTTTTGGGAAACTAAAAC (((((.(....).))))), the Tm in series [1] was found to be 36.6 °C. The folding enthalpy in series [2] was -24.3 kcal/mol.

As for GATCGCTTCGGCGATC ((((((....)))))), in series [1], the Tm was 67.6 °C. For the same sequence, the folding enthalpy in series [2] is -35.6 kcal/mol.

For the sequence GATCTCTACGAGATC ((((((...)))))), the Tm in series [1] worked out at 55.1 °C. In series [2], the folding enthalpy is -40 kcal/mol.

Turning to GTCAATGGAAACATTGGC (.(((((....))))).), in series [1], the Tm was found to be 48.4 °C. For the same sequence, the folding enthalpy in series [2] was -27.7 kcal/mol.

Regarding GCTGGTGGAAACGCTAGC (((.(.(....).).))), the Tm in series [1] amounted to 41.2 °C. Further, in series [2], the folding enthalpy is -26.8 kcal/mol.

For the sequence GCTACAGGAAACTGTGGC ((.((((....)))).)), the Tm in series [1] worked out at 51.8 °C. The folding enthalpy in series [2] is -39 kcal/mol.

Turning to GGGCTTGGAAACGAGTCC ((.((.(....).)).)), the Tm in series [1] was determined as 43.9 °C. For the same sequence, in series [2], the folding enthalpy is -32.8 kcal/mol.

As for GACTCCGAAAGGAGGGTC ((((((....)))..))), the Tm in series [1] stood at 50.8 °C. Also, in series [2], the folding enthalpy was -17 kcal/mol.

GACAACGAAAGTTGTC ((((((....)))))): the Tm in series [1] came to 67.9 °C. Further, in series [2], the folding enthalpy is -24.8 kcal/mol.

GGCACCGAAAGGTTAGCC ((((((....)))..))): the Tm in series [1] stood at 50.8 °C. Also, the folding enthalpy in series [2] is -28.9 kcal/mol.

On to GTGTCACCGAAAGGTCAC (((..(((....)))))), for which the Tm in series [1] came out at 38.2 °C. For the same sequence, the folding enthalpy in series [2] is -20.5 kcal/mol.

For the sequence GGACGGGGAAACCCGTTC (.(((((....))))).), the Tm in series [1] was determined as 56.1 °C. Moreover, the folding enthalpy in series [2] was -21.4 kcal/mol.

As for TCACTGAAAAGTGA (((((....))))), the Tm in series [1] came out at 43.4 °C. Besides, the folding enthalpy in series [2] is -18.7 kcal/mol.

As for GTAGCAGCGAAAGCTTAC (((..(((....)))))), the Tm in series [1] turned out to be 26.8 °C. The folding enthalpy in series [2] was -10.3 kcal/mol.

GGGATATCGAAAGATCCC (((..(((....)))))): the Tm in series [1] is 43.4 °C. Further, in series [2], the folding enthalpy is -27.9 kcal/mol.

On to GATCTTATCGAAGATC ((((((....)))))), for which, in series [1], the Tm was 38.7 °C. In addition, the folding enthalpy in series [2] is -20.8 kcal/mol.

With GTCTTCCGAAAGGAGGAC (((.(((....))).))), the Tm in series [1] came to 54.5 °C. Further, in series [2], the folding enthalpy was -38.2 kcal/mol.

In the case of GACGTTGGAAACGATGTC (((.(.(....).).))), in series [1], the Tm stood at 33.4 °C. Further, the folding enthalpy in series [2] was -16.9 kcal/mol.

With GCTAGTGAAAACTAGC ((((((....)))))), in series [1], the Tm was 56.9 °C. The folding enthalpy in series [2] is -36.3 kcal/mol.

For GTGCCCCGAAAGGGCCAC (((.(((....))).))), the Tm in series [1] was determined as 51.3 °C. For the same sequence, the folding enthalpy in series [2] is -13.4 kcal/mol.

For GGTGACGAAAGTCCAACC ((((((....)))..))), in series [1], the Tm was 37.7 °C. The folding enthalpy in series [2] is -18.2 kcal/mol.

As for GATCCATTATGGATC ((((((...)))))), in series [1], the Tm is 52.7 °C. Besides, the folding enthalpy in series [2] is -35.9 kcal/mol.

On to GATCTAAAAGTAGATC ((((((....)))))), for which, in series [1], the Tm stood at 29.6 °C. For the same sequence, in series [2], the folding enthalpy is -17.5 kcal/mol.

Take GCGTAAAGACGC ((((....)))): in series [1], the Tm was 46.9 °C. In addition, in series [2], the folding enthalpy is -17.8 kcal/mol.

As to GAAACCGAAAGGTTTC ((((((....)))))), the Tm in series [1] was found to be 67.1 °C. Further, the folding enthalpy in series [2] is -29.4 kcal/mol.

Turning to GTCACTGAAAAGTGAC ((((((....)))))), the Tm in series [1] worked out at 63.3 °C. The folding enthalpy in series [2] is -33.2 kcal/mol.

Turning to GAATAACGAAAGTTGTTC (((.(((....))).))), the Tm in series [1] worked out at 45.5 °C. Moreover, in series [2], the folding enthalpy was -31 kcal/mol.

For GGCCCCGAAAGGGCGCC ((((((....))).))), the Tm in series [1] turned out to be 68.6 °C. For the same sequence, the folding enthalpy in series [2] is -18.5 kcal/mol.
